Only some compounds are listed: those with a hit (about 3% of all), similar ones and a draw of the others.
PLCb3 inh: human PLC-beta3 inhibitors, primary screen, biochemical, fluorescence. 1-phosphatidylinositol 4,5-bisphosphate phosphodiesterase beta-3 (Homo sapiens), Q01970. Purified PLC-beta3, fluorogenic substrate. inhibition, % at 12.2 µM. 370,000 tested, 0.18% active. AID 720704, 2013; in the data active means inhibition above about 11%
PLC-gamma1 inh: PLC-gamma1 enzyme inhibitors, primary screen, biochemical, fluorescence, purified enzyme; fluorogenic substrate; inhibition, % at 12.2 µM; 370,000 tested, 0.84% active; AID 720700, 2013
proKLK7 act: proKLK7 zymogen activators, primary screen, biochemical, fluorescence intensity; Kallikrein-7 (Homo sapiens), P49862; purified proKLK7, EDANS-DABCYL substrate fluorescence; 100% is mature enzyme control, 0% vehicle; activation, % at 7 µM; 370,000 tested, 0.9% active;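 active means activation above the mean of all tested compounds plus 3 SD, computed per campaign excluding outliers beyond control limits, cut at about 13% in these data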
DDE Tn6 FP inh: inhibitors of Tn6 peptide binding to fibrin DD(E), primary screen, biochemical, fluorescence polarization, human fibrin, Tn6 probe | Fibrin DD(E) TRITC-Tn6 fluorescence polarization displacement | inhibition, % at 8.3 µM | AID 720509, 2013 | 370,000 tested, 0.21% active;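 active means inhibition above a per-campaign cutoff: mean of compounds within control limits plus 3 SD, cut at about 15% in these data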
Target sequence (P02675 whole entry, looked up): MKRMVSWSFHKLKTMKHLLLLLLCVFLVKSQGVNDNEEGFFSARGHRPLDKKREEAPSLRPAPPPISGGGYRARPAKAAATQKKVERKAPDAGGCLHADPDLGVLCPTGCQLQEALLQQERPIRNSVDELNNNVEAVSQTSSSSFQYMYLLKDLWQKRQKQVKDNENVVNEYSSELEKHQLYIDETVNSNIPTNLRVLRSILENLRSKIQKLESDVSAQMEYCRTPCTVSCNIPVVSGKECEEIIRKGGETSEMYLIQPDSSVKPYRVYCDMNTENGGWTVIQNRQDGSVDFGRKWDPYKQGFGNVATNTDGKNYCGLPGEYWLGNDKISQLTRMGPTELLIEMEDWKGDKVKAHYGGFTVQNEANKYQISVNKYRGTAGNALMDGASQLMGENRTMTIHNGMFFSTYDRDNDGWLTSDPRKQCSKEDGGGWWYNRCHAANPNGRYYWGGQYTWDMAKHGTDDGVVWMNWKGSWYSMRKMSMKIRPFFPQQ
NRP1-CendR mod: modulators of CendR peptide binding to NRP-1, primary screen, biochemical, fluorescence polarization, uHTS; AID 602438, 2012; 360,000 tested, 0.85% active; Neuropilin-1 (Homo sapiens), O14786; inhibition, % at 25 µM; FAM-RPARPAR peptide binding to NRP-1;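 active means inhibition or corrected inhibition above about 18%, plus a signal ratio from 0.5 to 1.5, limit read from the data, passing the limit was not always enough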
DDE Tn7 FP inh: inhibitors of Tn7 peptide binding to fibrin DD(E), primary screen, biochemical, fluorescence polarization, human fibrin, Tn7 probe | 370,000 tested, 0.13% active | FP displacement of FITC-Tn7 peptide from fibrin DD(E); 0% = median of compound wells per plate | inhibition, % at 8.3 µM;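 active means inhibition above the mean of compounds falling within the control limits plus 3 SD of them, cut at about 14% in these data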
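Assay system: Human fibrin DD(E) protein | Medium: Tris buffer with calcium and detergent, pH 7.8 | Reagent: 0.1 µM fluorescent Tn7 | Compound dosing: Single point at 8.3 µM | Times: 10 min preincubation, 3 h with tracer, room temperature | Detection: Fluorescence polarization of the labelled Tn7 tracer | Controls: Aha-Tn7 high control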
PLCg1 ctr: PLC-gamma1 enzyme inhibitors, counter-screen for PLC-beta3 inhibitor project, biochemical, fluorescence. shares compounds with PLC-gamma1 inh. inhibition, % at 12.3 µM. AID 743258, 2014. purified PLC-gamma1, fluorogenic substrate. 3,300 tested, 3.1% active
PLCb3 confirm: PLC-beta3 inhibitor confirmation, biochemical, fluorescence, purified enzyme; AID 743261, 2014; 3,300 tested, 1% active; inhibition, % at 12.3 µM; fluorogenic substrate fluorescence; shares compounds with PLC-gamma1 inh; in the data active means inhibition above about 11%
Hits are given with their value; n = inactive; x = no result given. Unless noted, no stated cut-off is given here; in the data, active means inhibition above about 9.5%; inactive means the rest.

SMILES | PLCb3 inh | PLC-gamma1 inh | proKLK7 act | DDE Tn6 FP inh | NRP1-CendR mod | DDE Tn7 FP inh | PLCg1 ctr | PLCb3 confirm
Cc1ccccc1CN1CCCCC(NC(=O)c2ccccc2C(F)(F)F)C1=O (configuration not stated) | n | n | n | n | x | n | x | x
COc1ccc(Cn2c(NC(=O)c3ccccc3)nc(Cc3ccccc3)c2-c2ccccc2)cc1 | n | n | n | n | x | n | x | x
O=C(O)CCC1COc2ccccc2O1 (configuration not stated) | n | 11.1 | n | n | n | n | n | n
CN(C)C(CNC(=O)c1c(F)cccc1Cl)c1ccco1 (configuration not stated) | n | 11.4 | n | n | n | n | n | n
CN(C1=C(NC(=O)c2ccc(Cl)cc2)C(=O)c2ccccc2C1=O)c1ccccc1 | n | 12 | n | n | n | n | n | n
CSc1nc(N)c(C(=O)NC2CCCCC2)s1 | n | 12.4 | n | n | n | n | 9.6 | n
Cc1[nH]c2ccc(C(=O)OCCN(C)C)cc2c1C | n | n | n | n | n | n | x | x
COCCN(C)Cc1cn(-c2ccc(F)cc2F)nc1-c1ccccc1C | n | n | n | n | n | n | x | x
CCCOc1ccc(C2C(=O)N(C3CCCCC3)CC(=O)N2C2CC2)cc1OC (configuration not stated) | n | 13 | n | n | n | n | n | n
COc1cccc(C(=O)NC2CC3CCCC(C2)N3CC(=O)Nc2ccc(N(C)C)cc2)c1 (configuration not stated) | n | 10.7 | n | n | n | n | n | n
O=Cc1c(-c2ccc(F)cc2)nc2ccccn12 | n | 10.8 | n | n | n | n | n | n
O=C(NCc1cccs1)C1CCC(CNS(=O)(=O)c2ccccc2)CC1 (configuration not stated) | n | 12 | n | n | n | n | n | n
CCCC/C=C1/[C@@H](c2ccc(Cl)cc2)N(Cc2ccc3c(c2)OCO3)C2=N[C@@H](c3ccccc3)CC(=O)N21 | n | n | n | n | x | n | x | x
CCC[C@H]1[C@@H](OC(=O)Oc2ccc([N+](=O)[O-])cc2)CC[C@@]23CCCN2C(=O)CCC[C@@H]13 | n | n | x | n | x | n | x | x
Cc1ccc(NC(=S)NC2CC3CCC(C2)N3Cc2ccco2)cc1C (configuration not stated) | n | 13 | n | n | n | n | n | n
COCCCNC(=O)C[C@H]1C[C@@]2(C(=O)OC)C(=C[C@H](COCc3ccccc3)O[C@@H]2C)N(Cc2ccc(Cl)cc2Cl)C1=O | n | n | n | n | x | n | x | x
COc1ccc(C(=O)O/N=C(\N)Cc2ccc([N+](=O)[O-])cc2)c(OC)c1 | n | 10.3 | n | n | n | n | n | n
CCCNC(=O)C1(O)c2cc(Br)ccc2NC(=O)N1c1ccc(Cl)cc1 (configuration not stated) | n | n | n | n | n | n | x | x
C#CCN(CC=C)C(=O)c1ccc2nc(C3CCCCC3)oc2c1 | n | 9.5 | n | n | n | n | n | n
S=C(Cc1ccc(-c2ccccc2)cc1)N1CCOCC1 | n | 9.9 | n | n | n | n | n | n
Nc1ccc(-c2nc3ccccc3[nH]2)cc1 | n | n | n | n | n | n | x | x
COc1ccc(NC(=O)Nc2ccc3c(c2)C(=O)N([C@H](C)CO)C[C@H](C)[C@@H](CN(C)S(=O)(=O)c2cccs2)O3)cc1 | n | 11 | n | n | n | n | n | n
O=C(Cc1cccs1)Nc1nc(-c2ccc(F)cc2F)cs1 | n | 12.6 | n | n | n | n | n | n
C[C@H](CO)N1C[C@H](C)[C@@H](CN(C)C(=O)Nc2ccccc2)Oc2c(NS(=O)(=O)c3ccc(F)cc3)cccc2C1=O | 11.2 | n | n | n | n | n | n | n
CCOC(=O)c1ccc(NC(=O)Cn2c(C)nc3c(sc(=S)n3CC)c2=O)cc1 | n | n | n | n | n | n | x | x
SMILES | PLCb3 inh | PLC-gamma1 inh | proKLK7 act | DDE Tn6 FP inh | NRP1-CendR mod | DDE Tn7 FP inh | PLCg1 ctr | PLCb3 confirm
CCOC(=O)NC[C@@]1(C(=O)OC)CC(=O)N(Cc2ccc(Cl)cc2)[C@@H]1c1ccc(OC)cc1 | n | n | n | n | x | n | x | x
Cc1ccc(-c2nnc(SCC(=O)NC3CCCC3)n2N)cc1 | n | 12 | n | n | n | n | n | n
CC(=O)Nc1ccc(C(=O)N2CCCCC2c2cc(C(=O)Nc3ccccc3)no2)cc1 (configuration not stated) | n | n | n | n | n | n | x | x
CCOC(=O)c1cc2c(s1)-c1c(C)cccc1OC2 | n | n | n | n | n | n | x | x
O=C(NC1=C(Nc2ccc(Cl)cc2)C(=O)c2ccccc2C1=O)c1ccccc1 | n | n | n | n | n | n | x | x
CCn1c(N2CCC(C)CC2)nc2c1c(=O)n(C)c(=O)n2C | n | 11.7 | n | n | n | n | n | n
COc1ccc(C(=O)N2CCCC(c3cc(C(=O)NCc4ccc(F)cc4)no3)C2)cc1 (configuration not stated) | n | 9.7 | n | n | n | n | n | n
O=C(OCC#CCSc1nnc(-c2ccc(F)cc2)o1)c1ccc(F)cc1 | n | 10 | x | n | x | n | n | n
CC(=O)Oc1ccc(/C=N/NS(=O)(=O)c2ccccc2)cc1 | 11 | n | n | n | n | n | n | n
COc1ccc(/C=N/NS(=O)(=O)c2ccc(C)cc2)cc1OC(=O)c1ccccc1 | n | 11 | n | n | n | n | n | n
CC(C)(C)c1ccc(OCC(O)CN2CCN(C(=O)c3ccccc3)CC2)cc1 (configuration not stated) | n | 14 | n | n | n | n | n | n
COc1ccc2cc(C(=O)Nc3ccccc3)sc(=O)c2c1OC | n | n | n | n | n | n | x | x
N/C(=N\N=C\c1ccc2c(c1)OCO2)c1nonc1N | 13 | 9.8 | n | n | n | n | n | n
Cc1ccc(-n2c(SCC(=O)OC(C)C)nnc2-c2ccccn2)cc1 | n | n | n | n | n | n | x | x
Cc1ccc(CN2CCC[C@]3(N[C@H](c4ccccc4)[C@@H]4C(=O)N(C)C(=O)[C@@H]43)C2=O)cc1 | n | 12.2 | n | n | n | n | n | n
CCOC(=O)C1CCN(Cc2ccc(O)c(OC)c2)CC1 | n | 12.0 | n | n | n | n | n | n
CC(C)c1ccccc1NS(=O)(=O)N(C)C | n | n | n | n | n | n | x | x
